From ChEMBL document CHEMBL4043206, “Anticancer potential of aminomethylidene-diazinanes I. Synthesis of arylaminomethylidene of diazinetriones and its cytotoxic effects tested in glioblastoma cells” (Bioorg Med Chem, 2017)

Experiments:
LN-229 [1] = assay: Cytotoxicity against human LN229 cells assessed as cell viability at 10 ug/ml incubated for 72 hrs by Guava ViaCount reagent based flow cytometry; type: functional; conditions: LN-229, 72 h, read-out: Activity
Summary of the method: (§1)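 Cells kept as semi-confluent monolayers in DMEM with 10% FBS, 50 U/ml penicillin and […], at 37 °C under 5% CO₂. Seeded at 2 × 10⁴ cells per well in 24-well plates. Compounds were made up as 10 mg/ml DMSO stocks, diluted into medium to a final 1 or 10 μg/ml, and left on the cells for 72 h.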

LN-229 [2] = assay: Cytotoxicity against human LN229 cells assessed as cell viability at 1 ug/ml incubated for 72 hrs by Guava ViaCount reagent based flow cytometry; type: functional; conditions: LN-229, 72 h, read-out: Activity; summary of the method: as §1
[3] = Solubility in water; type: physicochemical; conditions: buffer
[4] = Solubility in organic solvents; type: physicochemical

Row | SMILES | viability at 10 µg/mL (LN-229 [1]) [%] | viability at 1 µg/mL (LN-229 [2]) [%] | solubility [3] | solubility [4]
1 | O=C1NC(=O)C(=CNc2cccc3ccccc23)C(=O)N1 | 95.1 | 93.2 | – | –
2 | CN1C(=O)/C(=C/Nc2ccc(-c3ccccc3)cc2)C(=O)NC1=S | 89.6 | 97 | – | –
3 | O=C1NC(=S)NC(=O)C1=CNc1cccc2c1C(=O)c1ccccc1C2=O | 48.6 | 65 | – | –
4 | CN1C(=O)C(=CNc2cccc3ccccc23)C(=O)N(C)C1=O | 95.4 | 94.5 | – | –
5 | O=C1NC(=O)C(=CNc2ccccc2)C(=O)N1 | 96.1 | 96.2 | Insoluble | Insoluble
6 | CN1C(=O)NC(=O)/C(=C/Nc2ccccc2)C1=O | 95 | 94.9 | Insoluble | Insoluble
7 | CN1C(=O)C(=CNc2ccc3c(c2)C(=O)c2ccccc2C3=O)C(=O)N(C)C1=O | 68.3 | 92.4 | – | –
8 | CN1C(=O)/C(=C/Nc2ccc3ccccc3c2)C(=O)NC1=S | 84.5 | 94.6 | – | –
9 | O=C1NC(=O)N(c2ccccc2)C(=O)/C1=C/Nc1ccc2c(c1)C(=O)c1ccccc1C2=O | 76.5 | 87.6 | – | –
10 | CN1C(=O)NC(=O)/C(=C\Nc2ccc3c(c2)C(=O)c2ccccc2C3=O)C1=O | 28.9 | 89.7 | – | –
11 | O=C1NC(=S)NC(=O)C1=CNc1ccc(-c2ccccc2)cc1 | 13.8 | 95.3 | – | –
12 | CN1C(=O)/C(=C/Nc2ccc3cc4ccccc4cc3c2)C(=O)NC1=S | 3.7 | 75 | – | –
13 | O=C1NC(=O)C(=CNc2ccc(-c3ccccc3)cc2)C(=O)N1 | 85.5 | 92.6 | – | –
14 | O=C1NC(=O)N(c2ccc([N+](=O)[O-])cc2)C(=O)/C1=C/Nc1cccc2c1C(=O)c1ccccc1C2=O | 10.4 | 75.8 | – | –
15 | O=C1NC(=O)C(=CNc2ccc3ccccc3c2)C(=O)N1 | 82.4 | 92.4 | – | –
16 | O=C1NC(=S)NC(=O)C1=CNc1ccccc1 | 95.3 | 96.5 | Insoluble | Insoluble
17 | O=C1NC(=S)NC(=O)C1=CNc1ccc2ccccc2c1 | 94.4 | 96.5 | – | –
18 | CN1C(=O)/C(=C/Nc2cccc3ccccc23)C(=O)NC1=S | 78.3 | 90 | – | –
19 | CN1C(=O)NC(=O)/C(=C\Nc2ccc3cc4ccccc4cc3c2)C1=O | 9.4 | 60.3 | – | –

Row | SMILES | viability at 10 µg/mL (LN-229 [1]) [%] | viability at 1 µg/mL (LN-229 [2]) [%] | solubility [3] | solubility [4]
20 | CN1C(=O)C(=CNc2ccc3cc4ccccc4cc3c2)C(=O)N(C)C1=O | 60.8 | 88.1 | – | –
21 | CN1C(=O)/C(=C/Nc2cccc3c2C(=O)c2ccccc2C3=O)C(=O)NC1=S | – | – | Insoluble | Insoluble
22 | CN1C(=O)NC(=O)/C(=C\Nc2cccc3ccccc23)C1=O | 94.5 | 89 | – | –
23 | O=C1NC(=O)C(=CNc2cccc3c2C(=O)c2ccccc2C3=O)C(=O)N1 | 22.1 | 31.9 | – | –
24 | O=C1NC(=O)N(c2ccc([N+](=O)[O-])cc2)C(=O)/C1=C/Nc1ccc2c(c1)C(=O)c1ccccc1C2=O | 61.8 | 88.2 | – | –
25 | CN1C(=O)/C(=C/Nc2ccc3c(c2)C(=O)c2ccccc2C3=O)C(=O)NC1=S | 17.2 | 80.8 | – | –
26 | CN1C(=O)C(=CNc2ccccc2)C(=O)N(C)C1=O | 96.1 | 95 | Insoluble | Insoluble
27 | CN1C(=O)C(=CNc2ccc(-c3ccccc3)cc2)C(=O)N(C)C1=O | 94.6 | 94.8 | – | –
28 | CN1C(=O)C(=CNc2ccc3ccccc3c2)C(=O)N(C)C1=O | 86.6 | 90.5 | – | –
29 | CN1C(=O)NC(=O)/C(=C\Nc2ccc3ccccc3c2)C1=O | 56 | 90 | – | –
30 | CN1C(=O)C(=CNc2cccc3c2C(=O)c2ccccc2C3=O)C(=O)N(C)C1=O | 86.3 | 94.7 | – | –
31 | O=C1NC(=S)NC(=O)C1=CNc1ccc2c(c1)C(=O)c1ccccc1C2=O | 12.3 | 87.4 | – | –
32 | O=C1NC(=S)NC(=O)C1=CNc1ccc2cc3ccccc3cc2c1 | 11 | 83.3 | – | –
33 | CN1C(=O)/C(=C\Nc2ccccc2)C(=O)NC1=S | 94.3 | 94.3 | Insoluble | Insoluble
34 | O=C1NC(=O)C(=CNc2ccc3c(c2)C(=O)c2ccccc2C3=O)C(=O)N1 | 17.2 | 82.9 | – | –
35 | CN1C(=O)NC(=O)/C(=C\Nc2ccc(-c3ccccc3)cc2)C1=O | 93.5 | 96.9 | – | –
36 | O=C1NC(=O)N(c2ccccc2)C(=O)/C1=C/Nc1cccc2c1C(=O)c1ccccc1C2=O | 29.2 | 66.3 | – | –
37 | CN1C(=O)NC(=O)/C(=C\Nc2cccc3c2C(=O)c2ccccc2C3=O)C1=O | 35.3 | 84.8 | – | –
